Activity calls are given as the source filed them. The rule behind the calls is not given here.
Tests used:
Mus musculus [1] = assay: Anticonvulsant activity in CF-1 albino mouse assessed as protection against subcutaneous pentylenetetrazol-induced seizures at 300 mg/kg, ip measured after 4 hrs; format: functional, organism-based; design: dose 300 mg/kg
Procedure, shortened: (§1)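 scPTZ test in male CF-1 mice. Compound suspended in 0.5% methylcellulose/water, ip at 30, 100 or 300 mg/kg. Pentylenetetrazole 85 mg/kg (CD97, clonic seizures lasting at least 5 s) given subcutaneously at the test time, read at 0.5 and 4 h. Value is the minimum dose protecting half or more of the animals.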

Mus musculus [2] = assay: Neurotoxicity in ip dosed CF-1 albino mouse assessed as motor impairment measured after 0.5 hrs by rotarod test; format: toxicity, organism-based; conditions: in vivo
Procedure, shortened: (§2)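 Rotarod neurotoxicity in male CF-1 mice given ip doses of 30, 100 or 300 mg/kg (0.5% methylcellulose suspension), examined 0.5 and 4 h after dosing. Impairment means failing to hold balance on the rod for 1 min. Value is the minimum dose causing toxicity in half or more of the animals; response comments are recorded.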

Mus musculus [3] = assay: Anticonvulsant activity in ip dosed CF-1 albino mouse assessed as protection against subcutaneous pentylenetetrazol-induced seizures measured after 0.5 hrs; format: functional; conditions: read-out: MED; procedure, shortened: as §1
Mus musculus [4] = assay: Neurotoxicity in CF-1 albino mouse assessed as motor impairment at 300 mg/kg, ip measured after 4 hrs by rotarod test; format: toxicity, organism-based; design: dose 300 mg/kg, route intraperitoneal; conditions: in vivo; procedure, shortened: as §2
Mus musculus [5] = assay: Anticonvulsant activity in ip dosed CF-1 albino mouse assessed as protection from maximal electric shock-induced seizures measured after 4 hrs; format: functional; conditions: read-out: MED
Procedure, shortened: (§3)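 Male CF-1 mice dosed ip at 30, 100 or 300 mg/kg, suspension in 0.5% methylcellulose/water. MES: corneal electrodes primed with electrolyte containing anaesthetic, 50 mA, 60 Hz, 0.2 s. Examined 0.5 and 4 h after dosing. Value is the minimum dose protecting half or more of the animals.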

Mus musculus [6] = assay: Anticonvulsant activity in CF-1 albino mouse assessed as protection from maximal electric shock-induced seizures at 300 mg/kg, ip measured after 0.5 hrs; format: functional, organism-based; design: dose 300 mg/kg; procedure, shortened: as §3
Mus musculus [7] = assay: Neurotoxicity in CF-1 albino mouse assessed as myoclonic jerks at 300 mg/kg, ip measured after 0.5 hrs by rotarod test; format: toxicity, organism-based; design: dose 300 mg/kg, route intraperitoneal; conditions: in vivo
Mus musculus [8] = assay: Neurotoxicity in CF-1 albino mouse assessed as motor impairment at 300 mg/kg, ip measured after 0.5 hrs by rotarod test; format: toxicity, organism-based; design: dose 300 mg/kg, route intraperitoneal; conditions: in vivo; procedure, shortened: as §2
Mus musculus [9] = assay: Anticonvulsant activity in CF-1 albino mouse assessed as protection from maximal electric shock-induced seizures at 300 mg/kg, ip measured after 4 hrs; format: functional, organism-based; design: dose 300 mg/kg; procedure, shortened: as §3
Mus musculus [10] = assay: Anticonvulsant activity in CF-1 albino mouse assessed as protection against subcutaneous pentylenetetrazol-induced seizures at 300 mg/kg, ip measured after 0.5 hrs; format: functional, organism-based; design: dose 300 mg/kg; procedure, shortened: as §1
Rattus norvegicus [11] = assay: Anticonvulsant activity in po dosed Sprague-Dawley rat assessed as protection from maximum electric shock-induced seizures; format: functional
Procedure, shortened: (§4)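 Male Sprague–Dawley rats dosed orally (0.5% methylcellulose suspension). MES 150 mA, 60 Hz, 0.2 s; rotarod impairment is failure to keep balance for 1 min. Groups of eight, at the previously estimated time of peak effect, with doses varied until at least three points fell in the 10–90% range. ED50/TD50 with 95% confidence intervals from regression; PI = TD50/ED50.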

Rattus norvegicus [12] = assay: Anticonvulsant activity in Sprague-Dawley rat assessed as protection from maximum electric shock-induced seizures at 30 mg/kg, po measured after 0.25 hrs; format: functional
Procedure, shortened: (§5)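 Male Sprague–Dawley rats, four per group, given 30 mg/kg orally as a suspension in 0.5% methylcellulose/water. MES stimulus 150 mA, 60 Hz, 0.2 s via corneal electrodes. Tested at 0.25, 0.5, 1, 2 and 4 h; value is rats protected out of four.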

Rattus norvegicus [13] = assay: Anticonvulsant activity in Sprague-Dawley rat assessed as protection from maximum electric shock-induced seizures at 30 mg/kg, po measured after 1 hr; format: functional; procedure, shortened: as §5
Rattus norvegicus [14] = assay: Anticonvulsant activity in po dosed maximum electric shock-induced Sprague-Dawley rat assessed as time of peak effect; format: functional; procedure, shortened: as §4
Rattus norvegicus [15] = assay: Anticonvulsant activity in Sprague-Dawley rat assessed as protection from maximum electric shock-induced seizures at 30 mg/kg, po measured after 4 hrs; format: functional; procedure, shortened: as §5
Rattus norvegicus [16] = assay: Anticonvulsant activity in Sprague-Dawley rat assessed as protection from maximum electric shock-induced seizures at 30 mg/kg, po measured after 0.5 hrs; format: functional; procedure, shortened: as §5
Rattus norvegicus [17] = assay: Neurotoxicity in Sprague-Dawley rat assessed as motor impairment at 30 mg/kg, po by rotarod test; format: toxicity, organism-based; design: dose 30 mg/kg, route oral; conditions: in vivo
Procedure, shortened: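 Male Sprague–Dawley rats, four animals, oral 30 mg/kg in 0.5% methylcellulose/water. Motor impairment on the rotarod (failure to keep balance for 1 min) assessed alongside MES at five times from 0.25 to 4 h.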

Rattus norvegicus [18] = assay: Anticonvulsant activity in Sprague-Dawley rat assessed as protection from maximum electric shock-induced seizures at 30 mg/kg, po measured after 2 hrs; format: functional; procedure, shortened: as §5
Mus musculus [19] = assay: Anticonvulsant activity in CF-1 albino mouse assessed as protection against 6 Hz psychomotor seizure at 100 mg/kg, ip measured after 0.25 hrs; format: functional; conditions: route intraperitoneal
Procedure, shortened: (§6)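 6-Hz psychomotor seizure in male CF-1 mice, compound suspended in 0.5% methylcellulose/water, given ip (100 or 75 mg/kg). Corneal stimulation with 0.2 ms monopolar rectangular pulses at 6 Hz for 3 s, 32 mA, constant-current device. Protected if normal exploratory behaviour resumes within 10 s. Tested 0.25–4 h after dosing; value is mice protected out of four.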

Mus musculus [20] = assay: Anticonvulsant activity in CF-1 albino mouse assessed as protection against 6 Hz psychomotor seizure at 100 mg/kg, ip measured after 4 hrs; format: functional; conditions: route intraperitoneal; procedure, shortened: as §6
Mus musculus [21] = assay: Anticonvulsant activity in CF-1 albino mouse assessed as protection against 6 Hz psychomotor seizure at 100 mg/kg, ip measured after 2 hrs; format: functional; conditions: route intraperitoneal; procedure, shortened: as §6
Mus musculus [22] = assay: Anticonvulsant activity in CF-1 albino mouse assessed as protection against 6 Hz psychomotor seizure at 100 mg/kg, ip measured after 0.5 hrs; format: functional; conditions: route intraperitoneal; procedure, shortened: as §6
Mus musculus [23] = assay: Anticonvulsant activity in CF-1 albino mouse assessed as protection against 6 Hz psychomotor seizure at 100 mg/kg, ip measured after 1 hr; format: functional; conditions: route intraperitoneal; procedure, shortened: as §6
Mus musculus [24] = assay: Anticonvulsant activity in ip dosed CF-1 albino mouse assessed as protection from maximal electric shock-induced seizures measured after 0.5 hrs; format: functional; conditions: read-out: MED; procedure, shortened: as §3
Mus musculus [25] = assay: Anticonvulsant activity in ip dosed CF-1 albino mouse assessed as protection against subcutaneous pentylenetetrazol-induced seizures measured after 4 hrs; format: functional; conditions: read-out: MED; procedure, shortened: as §1

Row | Structure (SMILES) | Activity (Mus musculus [4]) | minimal effective dose (Mus musculus [5]) [mg/kg] | Activity (Mus musculus [6]) | Activity (Mus musculus [8]) | Activity (Mus musculus [9]) | also measured
1 | O=C1CC(c2ccccc2F)C(=O)N1CN1CCN(c2ncccn2)CC1 (racemic) | Non-toxic | 100 | inactive | – | – | Activity (Mus musculus [1]): inactive; MTC (Mus musculus [2]): 300 mg/kg; minimal effective dose (Mus musculus [3]): 300 mg/kg; Activity (Mus musculus [7]): Toxic
2 | O=C1CC(c2ccccc2F)C(=O)N1CN1CCN(C2CCCCC2)CC1 (racemic) | Non-toxic | – | inactive | Non-toxic | inactive | Activity (Mus musculus [1]): inactive; Activity (Mus musculus [10]): inactive
3 | O=C1CC(c2ccccc2F)C(=O)N1CN1CCN(c2cccc(Cl)c2)CC1 (racemic) | Non-toxic | – | inactive | Non-toxic | inactive | –
4 | O=C1CC(c2ccccc2Br)C(=O)N1CN1CCN(c2ccccc2Cl)CC1 (racemic) | Non-toxic | 300 | inactive | Non-toxic | – | –
5 | O=C1CC(c2ccccc2F)C(=O)N1CN1CCN(c2ccccc2F)CC1 (racemic) | Non-toxic | – | inactive | Non-toxic | inactive | –
6 | O=C1CC(c2ccccc2Br)C(=O)N1CN1CCN(C2CCCCC2)CC1 (racemic) | Non-toxic | 100 | inactive | Non-toxic | – | Activity (Mus musculus [1]): inactive; ED50 (Rattus norvegicus [11]): < 240 mg/kg; Activity (Rattus norvegicus [12]): 50%; Activity (Rattus norvegicus [13]): 100%; Time (Rattus norvegicus [14]): 2 h; Activity (Rattus norvegicus [15]): 25%; Activity (Rattus norvegicus [16]): 50%; Activity (Rattus norvegicus [17]): Non-toxic; Activity (Mus musculus [10]): inactive; Activity (Rattus norvegicus [18]): 25%
7 | O=C1CC(c2ccccc2Br)C(=O)N1CN1CCN(c2ccc(Cl)cc2)CC1 (racemic) | Non-toxic | 300 | inactive | Non-toxic | – | –
8 | O=C1CC(c2ccccc2F)C(=O)N1CN1CCN(c2ccc(Cl)cc2)CC1 (racemic) | Non-toxic | 100 | inactive | Non-toxic | – | Activity (Mus musculus [19]): 25%; Activity (Mus musculus [20]): 0%; Activity (Rattus norvegicus [12]): 0%; Activity (Rattus norvegicus [13]): 0%; Activity (Mus musculus [21]): 0%; Activity (Mus musculus [22]): 50%; Activity (Mus musculus [23]): 25%; Activity (Rattus norvegicus [15]): 50%; Activity (Rattus norvegicus [16]): 0%; Activity (Rattus norvegicus [17]): Non-toxic; Activity (Rattus norvegicus [18]): 25%
9 | O=C1CC(c2ccccc2F)C(=O)N1CN1CCN(c2ccccc2Cl)CC1 (stereo not given) | Non-toxic | – | inactive | Non-toxic | inactive | –
10 | O=C1CC(c2ccccc2Br)C(=O)N1CN1CCOCC1 (racemic) | Non-toxic | 100 | – | – | – | Activity (Mus musculus [1]): inactive; MTC (Mus musculus [2]): 300 mg/kg; minimal effective dose (Mus musculus [3]): 300 mg/kg; Activity (Rattus norvegicus [12]): 0%; minimal effective dose (Mus musculus [24]): 100 mg/kg; Activity (Rattus norvegicus [13]): 0%; Activity (Rattus norvegicus [15]): 25%; Activity (Rattus norvegicus [16]): 0%; Activity (Rattus norvegicus [17]): Non-toxic; Activity (Rattus norvegicus [18]): 0%
11 | O=C1CC(c2ccccc2Br)C(=O)N1CN1CCN(c2ccccc2)CC1 (racemic) | Non-toxic | 100 | inactive | Non-toxic | – | Activity (Mus musculus [19]): 25%; Activity (Mus musculus [20]): 50%; Activity (Mus musculus [21]): 75%; Activity (Mus musculus [22]): 0%; Activity (Mus musculus [23]): 50%
12 | O=C1CC(c2ccccc2Br)C(=O)N1CN1CCN(c2cccc(C(F)(F)F)c2)CC1 (racemic) | – | 300 | inactive | Non-toxic | – | –
13 | O=C1CC(c2ccccc2F)C(=O)N1CN1CCN(c2ccccc2)CC1 (racemic) | Non-toxic | 300 | inactive | – | – | MTC (Mus musculus [2]): 300 mg/kg
14 | O=C1CC(c2ccccc2Br)C(=O)N1CN1CCN(c2ccccc2F)CC1 (racemic) | Non-toxic | – | inactive | Non-toxic | inactive | Activity (Mus musculus [19]): 0%; Activity (Mus musculus [20]): 25%; Activity (Mus musculus [21]): 25%; Activity (Mus musculus [22]): 25%; Activity (Mus musculus [23]): 25%
15 | CCC1(C)CC(=O)NC1=O (stereo not given) [ETHOSUXIMIDE] | Non-toxic | – | inactive | Non-toxic | inactive | minimal effective dose (Mus musculus [3]): 100 mg/kg; minimal effective dose (Mus musculus [25]): 300 mg/kg

From ChEMBL document CHEMBL2086314, “Synthesis and anticonvulsant activity of new N-Mannich bases derived from 3-(2-fluorophenyl)- and 3-(2-bromophenyl)-pyrrolidine-2,5-diones. Part II” (Bioorg Med Chem, 2012)
